pEC50: −log10 of the molar value. Where a SMILES comes first, the peptide text is derived from it. Bridges are numbered along the chain shown (N, C = ends).

The test system of this assay is Human immunodeficiency virus 1. In words: Antiviral activity against HIV1 RF infected in human CEM-SS cells assessed as inhibition of virus induced cytopathic effect by XTT assay. It is filed as functional, organism-based. Particulars: Human immunodeficiency virus 1, RF. The method in brief: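 HIV-1RF infection of CEM-SS, a human T-lymphoblastoid cell line, in vitro; inhibition of virus-induced cytopathic effects read out and reported as EC50 in µM.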
In general terms: Damage to the host cells serves as the signal in cytopathic effect assays.
By pEC50 is commonly meant the EC50 on a negative log10 scale, so that one unit is a factor of ten. With `CC[C@H](C)[C@@H]1NC(=O)[C@@H]2CSSC[C@@H]3NC(=O)[C@H](C(C)C)NC(=O)[C@H](CCCCN)NC(=O)[C@H](CC(N)=O)NC(=O)[C@H](CCCCN)NC(=O)[C@@H]4CSSC[C@H](NC(=O)[C@H](CO)NC(=O)[C@H](CCC(=O)O)NC(=O)CNC(=O)[C@H](CSSC[C@H](NC(=O)CNC(=O)[C@H](CC(C)C)NC(=O)[C@H](C)NC(=O)[C@H](C)NC(=O)[C@H](CO)NC1=O)C(=O)N[C@@H](CO)C(=O)N4)NC(=O)[C@@H]1CCCN1C(=O)[C@H]([C@@H](C)CC)NC(=O)CNC(=O)[C@H](CC(N)=O)NC(=O)[C@H](CCCNC(=N)N)NC(=O)[C@H](Cc1ccc(O)cc1)NC3=O)C(=O)N[C@@H](C(C)C)C(=O)N[C@@H](Cc1c[nH]c3ccccc13)C(=O)N[C@@H]([C@@H](C)CC)C(=O)N1CCC[C@H]1C(=O)N2` [CIRCULIN A] (cyclo(AALGCSCKNKVCYRNGIPCGESCVWIPCIS); disulfide 5-19, 7-23, 12-28), the negative-log EC50 (pEC50) is 7.30.

Consider `CC[C@H](C)[C@@H]1NC(=O)[C@@H]2CSSC[C@@H]3NC(=O)[C@H](C(C)C)NC(=O)[C@H](CCCCN)NC(=O)[C@H](CC(N)=O)NC(=O)[C@H](CCCCN)NC(=O)[C@@H]4CSSC[C@H](NC(=O)[C@H](CO)NC(=O)[C@H](CCC(=O)O)NC(=O)CNC(=O)[C@H](CSSC[C@H](NC(=O)CNC(=O)[C@H](CC(C)C)NC(=O)[C@H](CC(C)C)NC(=O)[C@H]([C@@H](C)O)NC(=O)[C@H](CO)NC1=O)C(=O)N[C@@H](CO)C(=O)N4)NC(=O)[C@@H]1CCCN1C(=O)[C@H]([C@@H](C)CC)NC(=O)[C@H](C(C)C)NC(=O)CNC(=O)[C@H](CC(N)=O)NC(=O)[C@H](CCCNC(=N)N)NC(=O)[C@H](Cc1ccc(O)cc1)NC3=O)C(=O)N[C@@H](C(C)C)C(=O)N[C@@H](Cc1ccccc1)C(=O)N[C@@H]([C@@H](C)CC)C(=O)N1CCC[C@H]1C(=O)N2` [CIRCULIN B] (cyclo(CGESCVFIPCISTLLGCSCKNKVCYRNGVIP); disulfide 1-17, 5-19, 10-24), for which the pEC50 was 7.30.

On to `CC[C@H](C)[C@@H]1NC(=O)[C@@H]2CSSC[C@@H]3NC(=O)[C@H](C(C)C)NC(=O)[C@H](CCCCN)NC(=O)[C@H](CO)NC(=O)[C@H](CCCCN)NC(=O)[C@@H]4CSSC[C@H](NC(=O)[C@H](CO)NC(=O)[C@H](CCC(=O)O)NC(=O)CNC(=O)[C@H](CSSC[C@H](NC(=O)CNC(=O)[C@H](C)NC(=O)[C@H](C(C)C)NC(=O)[C@H](CO)NC(=O)[C@H]([C@@H](C)O)NC1=O)C(=O)N[C@@H](CO)C(=O)N4)NC(=O)[C@@H]1CCCN1C(=O)[C@H]([C@@H](C)CC)NC(=O)CNC(=O)[C@H](CC(N)=O)NC(=O)[C@H](CCCNC(=N)N)NC(=O)[C@H](Cc1ccc(O)cc1)NC3=O)C(=O)N[C@@H](C(C)C)C(=O)N[C@@H](Cc1ccccc1)C(=O)N[C@@H]([C@@H](C)CC)C(=O)N1CCC[C@H]1C(=O)N2` [CIRCULIN C] (cyclo(AGCSCKSKVCYRNGIPCGESCVFIPCITSV); disulfide 3-17, 5-21, 10-26), for which the pEC50 is 7.30.

Consider `CC[C@H](C)[C@@H]1NC(=O)[C@H](CO)NC(=O)[C@H]([C@@H](C)O)NC(=O)[C@H](Cc2ccc(O)cc2)NC(=O)[C@@H]2CSSC[C@@H]3NC(=O)[C@H](C(C)C)NC(=O)[C@H](CCCCN)NC(=O)[C@H](CC(N)=O)NC(=O)[C@H](CCC(=O)O)NC(=O)[C@@H]4CSSC[C@H](NC(=O)[C@H](CO)NC(=O)[C@H](CCC(=O)O)NC(=O)CNC(=O)[C@H](CSSC[C@H](NC(=O)[C@H](CC(N)=O)NC(=O)[C@H](Cc5ccccc5)NC1=O)C(=O)N[C@@H](CCCCN)C(=O)N4)NC(=O)[C@@H]1CCCN1C(=O)[C@H]([C@@H](C)CC)NC(=O)[C@H](CCCCN)NC(=O)[C@H](CC(=O)O)NC(=O)[C@H](Cc1cnc[nH]1)NC(=O)[C@H](Cc1ccc(O)cc1)NC3=O)C(=O)N[C@@H](C(C)C)C(=O)N[C@@H](Cc1c[nH]c3ccccc13)C(=O)N[C@@H]([C@@H](C)CC)C(=O)N1CCC[C@H]1C(=O)N2` [CIRCULIN D] (cyclo(CENKVCYHDKIPCGESCVWIPCYTSIFNCK); disulfide 1-17, 6-22, 13-29), for which the pEC50 was 7.30.

In the case of `CC[C@H](C)[C@@H]1NC(=O)[C@H](CCCCN)NC(=O)[C@H](CC(=O)O)NC(=O)[C@H](Cc2cnc[nH]2)NC(=O)[C@H](Cc2ccc(O)cc2)NC(=O)[C@@H]2CSSC[C@@H]3NC(=O)[C@@H]4CCCN4C(=O)[C@H]([C@@H](C)CC)NC(=O)[C@H](Cc4c[nH]c5ccccc45)NC(=O)[C@H](C(C)C)NC(=O)[C@@H]4CSSC[C@H](NC(=O)[C@H](CCCCN)NC(=O)[C@H](CSSC[C@H](NC(=O)[C@@H]5CCCN5C1=O)C(=O)NCC(=O)N[C@@H](CCC(=O)O)C(=O)N[C@@H](CO)C(=O)N4)NC(=O)[C@H](CC(N)=O)NC(=O)[C@H](Cc1ccccc1)NC(=O)[C@H](C(C)C)NC(=O)[C@H](CO)NC(=O)[C@H]([C@@H](C)O)NC(=O)[C@H](CC(C)C)NC3=O)C(=O)N[C@@H](CCC(=O)O)C(=O)N[C@@H](CC(N)=O)C(=O)N[C@@H](CCCCN)C(=O)N[C@@H](C(C)C)C(=O)N2` [CIRCULIN E] (cyclo(CENKVCYHDKIPCGESCVWIPCLTSVFNCK); disulfide 1-17, 6-22, 13-29), the pEC50 was 7.30.

Consider `CC[C@H](C)[C@@H]1NC(=O)[C@H](C)NC(=O)[C@H](C)NC(=O)[C@H](CO)NC(=O)[C@H]([C@@H](C)CC)NC(=O)[C@@H]2CSSC[C@@H]3NC(=O)[C@H](C(C)C)NC(=O)[C@H](CCCCN)NC(=O)[C@H](CC(N)=O)NC(=O)[C@H](CCCCN)NC(=O)[C@@H]4CSSC[C@H](NC(=O)[C@H](CO)NC(=O)[C@H](CCC(=O)O)NC(=O)CNC(=O)[C@H](CSSC[C@H](NC(=O)CNC1=O)C(=O)N[C@@H](CO)C(=O)N4)NC(=O)[C@@H]1CCCN1C(=O)[C@H]([C@@H](C)CC)NC(=O)[C@H](C)NC(=O)[C@H](CCCNC(=N)N)NC(=O)[C@H](Cc1ccc(O)cc1)NC3=O)C(=O)N[C@@H](C(C)C)C(=O)N[C@@H](Cc1c[nH]c3ccccc13)C(=O)N[C@@H]([C@@H](C)CC)C(=O)N1CCC[C@H]1C(=O)N2` [CIRCULIN F] (cyclo(AAIGCSCKNKVCYRAIPCGESCVWIPCIS); disulfide 5-18, 7-22, 12-27), for which the pEC50 is 7.30.

Turning to `CC[C@H](C)[C@@H]1NC(=O)[C@H](C)NC(=O)[C@H](C)NC(=O)[C@H](CO)NC(=O)[C@H]([C@@H](C)CC)NC(=O)[C@@H]2CSSC[C@@H]3NC(=O)[C@H](C(C)C)NC(=O)[C@H](CCCCN)NC(=O)[C@H](CC(N)=O)NC(=O)[C@H](CCCCN)NC(=O)[C@@H]4CSSC[C@H](NC(=O)[C@H](CO)NC(=O)[C@H](CCC(=O)O)NC(=O)CNC(=O)[C@H](CSSC[C@H](NC(=O)CNC1=O)C(=O)N[C@@H](CO)C(=O)N4)NC(=O)[C@@H]1CCCN1C(=O)[C@H]([C@@H](C)CC)NC(=O)[C@H](C(C)C)NC(=O)CNC(=O)[C@H](CC(N)=O)NC(=O)[C@H](CCCNC(=N)N)NC(=O)[C@H](Cc1ccc(O)cc1)NC3=O)C(=O)N[C@@H](C(C)C)C(=O)N[C@@H](Cc1ccccc1)C(=O)N[C@@H]([C@@H](C)CC)C(=O)N1CCC[C@H]1C(=O)N2` [CYCLOVIOLIN A] (cyclo(AAIGCSCKNKVCYRNGVIPCGESCVFIPCIS); disulfide 5-20, 7-24, 12-29), the negative-log EC50 (pEC50) was 7.30.

Take `CC(C)C[C@@H]1NC(=O)[C@H](C(C)C)NC(=O)[C@H](Cc2ccc(O)cc2)NC(=O)[C@@H]2CSSC[C@@H]3NC(=O)[C@H]([C@@H](C)O)NC(=O)[C@@H]4CSSC[C@H](NC(=O)[C@H](C)NC(=O)[C@H]([C@@H](C)O)NC(=O)CNC(=O)[C@H](CC(N)=O)NC(=O)[C@H](CCCCN)NC(=O)[C@H](Cc5ccccc5)NC(=O)[C@H](CSSC[C@H](NC(=O)[C@@H]5CCCN5C1=O)C(=O)N[C@@H](Cc1ccccc1)C(=O)N[C@@H]([C@@H](C)O)C(=O)N[C@@H](C(C)C)C(=O)NCC(=O)N4)NC(=O)[C@H](CCC(N)=O)NC(=O)[C@H](CO)NC(=O)[C@H](CO)NC(=O)[C@H]([C@@H](C)O)NC3=O)C(=O)NCC(=O)N[C@@H](CCC(=O)O)C(=O)N[C@@H](CO)C(=O)N2` [CYCLOVIOLIN B] (cyclo(ACGESCYVLPCFTVGCTCTSSQCFKNGT); disulfide 2-16, 6-18, 11-23): the pEC50 was 7.30.

As to `CC[C@H](C)[C@@H]1NC(=O)CNC(=O)[C@H](CC(N)=O)NC(=O)[C@H](CCCNC(=N)N)NC(=O)[C@H](Cc2ccc(O)cc2)NC(=O)[C@@H]2CSSC[C@@H]3NC(=O)[C@@H]4CCCN4C(=O)[C@H]([C@@H](C)CC)NC(=O)[C@H](Cc4ccccc4)NC(=O)[C@H](C(C)C)NC(=O)[C@@H]4CSSC[C@H](NC(=O)[C@H](CO)NC(=O)[C@H](CSSC[C@H](NC(=O)[C@@H]5CCCN5C1=O)C(=O)NCC(=O)N[C@@H](CCC(=O)O)C(=O)N[C@@H](CO)C(=O)N4)NC(=O)CNC(=O)[C@H](C)NC(=O)[C@H](C(C)C)NC(=O)[C@H]([C@@H](C)O)NC(=O)[C@H]([C@@H](C)O)NC(=O)[C@H](CC(C)C)NC3=O)C(=O)N[C@@H](CCCCN)C(=O)N[C@@H](CC(N)=O)C(=O)N[C@@H](CCCCN)C(=O)N[C@@H](C(C)C)C(=O)N2` [CYCLOVIOLIN C] (cyclo(AGCSCKNKVCYRNGIPCGESCVFIPCLTTV); disulfide 3-17, 5-21, 10-26), the negative-log EC50 (pEC50) was 7.30.

As to `CC[C@H](C)[C@@H]1NC(=O)[C@H](C)NC(=O)[C@H](C)NC(=O)[C@H](CO)NC(=O)[C@H]([C@@H](C)CC)NC(=O)[C@@H]2CSSC[C@@H]3NC(=O)[C@H](C(C)C)NC(=O)[C@H](CCCCN)NC(=O)[C@H](CC(N)=O)NC(=O)[C@H](CCCCN)NC(=O)[C@@H]4CSSC[C@H](NC(=O)[C@H](CO)NC(=O)[C@H](CCC(=O)O)NC(=O)CNC(=O)[C@H](CSSC[C@H](NC(=O)CNC1=O)C(=O)N[C@@H](CO)C(=O)N4)NC(=O)[C@@H]1CCCN1C(=O)[C@H](Cc1ccccc1)NC(=O)CNC(=O)[C@H](CC(N)=O)NC(=O)[C@H](CCCNC(=N)N)NC(=O)[C@H](Cc1ccc(O)cc1)NC3=O)C(=O)N[C@@H](C(C)C)C(=O)N[C@@H](Cc1ccccc1)C(=O)N[C@@H]([C@@H](C)CC)C(=O)N1CCC[C@H]1C(=O)N2` [CYCLOVIOLIN D] (cyclo(AAIGCSCKNKVCYRNGFPCGESCVFIPCIS); disulfide 5-19, 7-23, 12-28), the pEC50 is 7.30.
